Results reported in ChEMBL document CHEMBL1141297, “Bioactive p-terphenyl derivatives from a Cordyceps-colonizing isolate of Gliocladium sp” (J Nat Prod, 2007).
Converted amounts (≈) assume the structure as drawn. The source made the active and inactive calls. The calls are words filed in the database; no cut-off is given here.

What was measured:
[1] = system: Staphylococcus aureus; assay: Antimicrobial activity against Staphylococcus aureus ATCC 6538 at 100 ug/disk after 48 hrs; type: functional; conditions: ATCC 6538, 48 h, read-out: IZ
[2] = system: Staphylococcus aureus; assay: Antimicrobial activity against Staphylococcus aureus ATCC 6538 after 24 hrs by broth dilution assay; type: functional; conditions: ATCC 6538, 24 h
[3] = system: Streptococcus mutans; assay: Antimicrobial activity against Streptococcus mutans ATCC 25175 at 100 ug/disk after 24 hrs; type: functional, organism-based
Procedure, shortened: (§1)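 Bacteria were grown on Mueller-Hinton agar. 6 mm paper disks carrying 100 µg compound were placed on the agar surface and plates were incubated at 37 °C for 24 h. The read-out was the presence and diameter of the inhibition zone, with a ciprofloxacin disk (100 µg) as reference.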

[4] = system: Enterococcus faecalis; assay: Antimicrobial activity against Enterococcus faecalis ATCC 19433 at 100 ug/disk after 24 hrs; type: functional, organism-based; procedure, shortened: as §1
[5] = system: Micrococcus luteus; assay: Antimicrobial activity against Sarcina lutea CMCC B28001 at 100 ug/disk after 24 hrs; type: functional, organism-based; procedure, shortened: as §1
[6] = system: HeLa; assay: Growth inhibition of human HeLa cells after 4 hrs by MTT assay; type: functional, cell-based
Procedure, shortened: (§2)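 MTT viability: 10⁴ cells/well attached overnight, then exposed to serial dilutions (from a 10 mg/mL DMSO stock) in medium, with 0.2% DMSO vehicle, for 4 h at 37 °C, 5% CO₂. Medium was then changed to fresh DMEM, followed by MTT (0.5 mg/mL) for 3 h at 37 °C in the dark. Formazan was dissolved in DMSO and read at 540 nm to give IC50.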

[7] = system: HCT-116; assay: Growth inhibition of human HCT116 cells after 4 hrs by MTT assay; type: functional, cell-based; conditions: HCT-116, 4 h; procedure, shortened: as §2
[8] = system: Geotrichum candidum; assay: Antifungal activity against Geotrichum candidum AS2.498 at 100 ug/disk after 48 hrs
[9] = system: Candida albicans; assay: Antifungal activity against Candida albicans ATCC 10231 at 100 ug/disk after 48 hrs
[10] = system: Aspergillus fumigatus; assay: Antifungal activity against Aspergillus fumigatus ATCC 10894 at 100 ug/disk after 48 hrs

MIC [2] [µM] | IC50 [6] [µM] | IC50 [7] [µM] | SMILES | zone of inhibition at 100 µg/disc [1] [mm] | Activity [3] | Activity [4] | Activity [5] | Activity [8] | Activity [9] | Activity [10]
130 (≈ 65.1 µg/mL) | 40 | 80 | COc1ccc(-c2cc(O)c(-c3ccc(OC)cc3)c(O)c2O[C@@H]2O[C@H](CO)[C@@H](O)[C@H](O)[C@H]2O)cc1 [GLIOCLADININ B] | 20 | inactive | inactive | inactive | inactive | inactive | inactive
270 (≈ 100 µg/mL) | 54 | > 270 | COC1=C(c2ccc(OC)cc2)C(=O)[C@H](O)[C@@](O)(c2ccc(OC)cc2)C1 [GLIOCLADININ A] | 15 | inactive | inactive | inactive | inactive | inactive | inactive
 |  |  | O=C(O)c1cn(C2CC2)c2cc(N3CCNCC3)c(F)cc2c1=O [CIPROFLOXACIN] | 35 |  |  |  |  |  | 
